How the values were obtained:
[1] = molecular target: T1, Chitinase B (Serratia marcescens, UniProt P11797); experiment: Inhibition of Serratia marcescens chitinase ChiB assessed as reduction in chitinolytic activity using 4MU-(GlcNAc)2 substrate by fluorescence based assay
T1 sequence (P11797 whole entry): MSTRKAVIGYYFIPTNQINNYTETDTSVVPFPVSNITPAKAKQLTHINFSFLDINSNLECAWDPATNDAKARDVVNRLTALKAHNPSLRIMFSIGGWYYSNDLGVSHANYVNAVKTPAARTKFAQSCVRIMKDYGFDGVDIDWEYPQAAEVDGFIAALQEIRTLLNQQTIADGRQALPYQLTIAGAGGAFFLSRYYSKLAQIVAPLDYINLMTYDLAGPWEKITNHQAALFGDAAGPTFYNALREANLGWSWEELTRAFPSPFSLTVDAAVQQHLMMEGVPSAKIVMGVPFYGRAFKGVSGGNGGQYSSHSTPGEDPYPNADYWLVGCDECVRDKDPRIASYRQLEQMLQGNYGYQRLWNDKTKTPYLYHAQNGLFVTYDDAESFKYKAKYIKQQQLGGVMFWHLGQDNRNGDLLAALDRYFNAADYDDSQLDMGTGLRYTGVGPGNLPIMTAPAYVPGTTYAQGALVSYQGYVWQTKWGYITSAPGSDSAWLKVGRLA
Procedure, shortened: (§1)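 Crude SmChiB: supernatant of sonicated E. coli DH5α carrying pMCB7, grown 24 h at 37 °C in LB with ampicillin and 0.5 mM IPTG, then diluted ×40. Enzyme and inhibitors (in MeOH) were mixed in 0.1 M phosphate, pH 7.0, at 37 °C, and 80 μM 4MU(GlcNAc)2 solution was added. Fluorescence (ex 355/em 460 nm) was read every 60 s, with rates corrected for inhibitor quenching. IC50 was taken from sigmoidal dose–response fits.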

[2] = tested on: Klebsiella pneumoniae; experiment: Antibacterial activity against Klebsiella pneumoniae NCTC 9632 by antimicrobial disk and dilution susceptibility test; type: functional
[3] = tested on: Proteus mirabilis; experiment: Antibacterial activity against Proteus mirabilis IFO3849 by antimicrobial disk and dilution susceptibility test; type: functional
[4] = tested on: Escherichia coli; experiment: Antibacterial activity against Escherichia coli NIHJ JC-2 by antimicrobial disk and dilution susceptibility test; type: functional
[5] = tested on: Staphylococcus epidermidis; experiment: Antibacterial activity against Staphylococcus epidermidis KUB795 by antimicrobial disk and dilution susceptibility test; type: functional
[6] = tested on: Staphylococcus aureus; experiment: Antibacterial activity against methicillin-sensitive Staphylococcus aureus Smith by antimicrobial disk and dilution susceptibility test; type: functional
[7] = tested on: Serratia marcescens; experiment: Antibacterial activity against Serratia marcescens IFO12648 by antimicrobial disk and dilution susceptibility test; type: functional
[8] = tested on: Acinetobacter calcoaceticus; experiment: Antibacterial activity against Acinetobacter calcoaceticus IFO12552 by antimicrobial disk and dilution susceptibility test; type: functional
[9] = tested on: Enterobacter cloacae; experiment: Antibacterial activity against Enterobacter cloacae IFO13535 by antimicrobial disk and dilution susceptibility test; type: functional
[10] = tested on: Morganella morganii; experiment: Antibacterial activity against Morganella morganii IID Kono by antimicrobial disk and dilution susceptibility test; type: functional
[11] = tested on: Klebsiella aerogenes; experiment: Antibacterial activity against Enterobacter aerogenes NCTC 10006 by antimicrobial disk and dilution susceptibility test; type: functional
[12] = tested on: Enterococcus faecalis; experiment: Antibacterial activity against Enterococcus faecalis ATCC 29212 by antimicrobial disk and dilution susceptibility test; type: functional
[13] = tested on: Citrobacter freundii; experiment: Antibacterial activity against Citrobacter freundii ATCC 8090 by antimicrobial disk and dilution susceptibility test; type: functional
[14] = tested on: Pseudomonas aeruginosa; experiment: Antibacterial activity against Pseudomonas aeruginosa 46001 by antimicrobial disk and dilution susceptibility test; type: functional
[15] = tested on: Micrococcus luteus; experiment: Antibacterial activity against Micrococcus luteus ATCC 9341 by antimicrobial disk and dilution susceptibility test; type: functional
[16] = tested on: Pseudomonas aeruginosa; experiment: Antibacterial activity against Pseudomonas aeruginosa E-2 by antimicrobial disk and dilution susceptibility test; type: functional
[17] = tested on: Proteus vulgaris; experiment: Antibacterial activity against Proteus vulgaris OX-19 by antimicrobial disk and dilution susceptibility test; type: functional
[18] = tested on: Staphylococcus aureus; experiment: Antibacterial activity against methicillin-sensitive Staphylococcus aureus FDA209P by antimicrobial disk and dilution susceptibility test; type: functional
[19] = molecular target: T1, Chitinase B; experiment: Inhibition of Serratia marcescens chitinase ChiB; procedure, shortened: as §1

Work on `CC[C@H]1OC(=O)[C@H](C)[C@@H](O)[C@H](C)[C@@H](O)[C@](C)(O)C[C@@H](C)/C(=N\OCc2cn(CCNC(=N)NC(=O)NC)nn2)[C@H](C)[C@@H](O)[C@]1(C)O` yielded an IC50 [1] of 24.1 µM.
In the case of `CC[C@H]1OC(=O)[C@H](C)[C@@H](O)[C@H](C)[C@@H](OCc2cn(CCNC(=N)NC(=O)NC)nn2)[C@](C)(O)C[C@@H](C)[C@@H]2OC(C)(C)O[C@H]([C@H]2C)[C@]1(C)O`, the IC50 [1] is reported as 11.9 µM.
Compound `C#CCO[C@@H]1[C@@H](C)[C@H](OC(=O)NCCCCNC(=N)NC(=O)NC)[C@@H](C)C(=O)O[C@H](CC)[C@@](C)(O)[C@@H]2OC(C)(C)O[C@H]([C@@H]2C)[C@H](C)C[C@@]1(C)O` has an IC50 [1] of 0.217 µM.
`CC[C@H]1OC(=O)[C@H](C)[C@@H](OCc2cn(CCNC(=N)NC(=O)NC)nn2)[C@H](C)[C@@H](O)[C@](C)(O)C[C@@H](C)[C@@H]2OC(C)(C)O[C@H]([C@H]2C)[C@]1(C)O` showed an IC50 [1] of 3.3 µM.
In the case of `CC[C@H]1OC(=O)[C@H](C)[C@@H](O)[C@H](C)[C@@H](O)[C@](C)(O)C[C@@H](C)[C@@H]2OC(C)(C)O[C@H]([C@H]2C)[C@]1(C)O`, the IC50 [1] is reported as > 300 µM.
Compound `CNC(=O)NC(=N)NCCN=[N+]=[N-]` has an IC50 [1] of 7 µM.
In the case of `CNC(=O)NC(=N)n1cccn1`, the IC50 [1] is reported as > 300 µM.
With `C#CCO[C@@H]1[C@@H](C)[C@H](O)[C@@H](C)C(=O)O[C@H](CC)[C@@](C)(O)[C@@H]2OC(C)(C)O[C@H]([C@@H]2C)[C@H](C)C[C@@]1(C)O` the IC50 [1] was > 300 µM.
With `C#CCO[C@@H]1[C@@H](C)[C@H](OC(=O)NCCCNC(=N)NC(=O)NC)[C@@H](C)C(=O)O[C@H](CC)[C@@](C)(O)[C@@H]2OC(C)(C)O[C@H]([C@@H]2C)[C@H](C)C[C@@]1(C)O` the MIC [2] was > 64 µg/mL, the MIC [3] was > 64 µg/mL and the IC50 [1] was 0.036 µM. The MIC [4] was > 64 µg/mL, the MIC [5] was > 64 µg/mL and the MIC [6] was > 64 µg/mL. The MIC [7] was > 64 µg/mL, the MIC [8] was > 64 µg/mL and the MIC [9] was > 64 µg/mL. The MIC [10] was > 64 µg/mL, the MIC [11] was > 64 µg/mL and the MIC [12] was > 64 µg/mL. For the same compound, the MIC [13] was > 64 µg/mL, the MIC [14] was > 64 µg/mL and the MIC [15] was > 64 µg/mL. For the same compound, the MIC [16] was > 64 µg/mL, the MIC [17] was > 64 µg/mL and the MIC [18] was > 64 µg/mL.
`CC(=O)N[C@H]1[C@H](O[C@H]2[C@@H](O)[C@@H](NC(C)=O)[C@H](O[C@H]3[C@H](O)[C@H]4N=C(N(C)C)O[C@H]4[C@@H]3CO)O[C@@H]2CO)O[C@H](CO)[C@@H](O)[C@H]1O` [ALLOSAMIDIN] was tested, and the IC50 [1] was 0.09 µM.
`CC(=O)NC(=N)NCCC[C@@H]1NC(=O)[C@H](CCCC(=O)O)NC(=O)[C@H](Cc2c[nH]cn2)N2C(=O)[C@H](C[C@H]2O)NC(=O)[C@H]2CCCN2C1=O` [ARGADIN] showed an IC50 [19] of 0.033 µM.
For `CC[C@H]1OC(=O)[C@H](C)[C@@H](O[C@H]2C[C@@](C)(OC)[C@@H](O)[C@H](C)O2)[C@H](C)[C@@H](O[C@@H]2O[C@H](C)C[C@H](N(C)C)[C@H]2O)[C@](C)(O)C[C@@H](C)C(=O)[C@H](C)[C@@H](O)[C@]1(C)O` [ERYTHROMYCIN], the IC50 [1] was > 300 µM.

Reference: ChEMBL document CHEMBL3576758, “Creation of Customized Bioactivity within a 14-Membered Macrolide Scaffold: Design, Synthesis, and Biological Evaluation Using a Family-18 Chitinase” (J Med Chem, 2015)
